Laboratory results taken from ChEMBL document CHEMBL1127616, “Synthesis, structural characterization, and antitumor properties of a novel class of large-ring platinum(II) chelate complexes incorporating the cis-1,4-diaminocyclohexane ligand in a unique locked boat conformation” (J Med Chem, 1994).

Tested on: L1210
Assay: Tested for the ratio of treated and control against solid tumor murine L1210 leukemia 2.5 mg/kg per injection in experiment 2; T/C
Assay type: functional, organism-based
Details: Mus musculus
Method in brief: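 Murine leukemia life span assay in CD2F1 (Balb/c × DBA/2F1) mice, 18–22 g, randomized, with IP tumor cell inoculation on day 0. Depending on the model, the inoculum was 1 × 10^4 cells with IP dosing on days 3, 7 and 11, or 1 × 10^6 cells with IP dosing on days 1, 5 and 9. Drug was given in 0.9% saline, mg/kg per injection, by average cage weight. Read-outs were median day of death and %T/C. Mice alive 60 days after treatment counted as cured and were excluded.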

[Pt(cis-1,4-dach)CL2]
Ratio: 242%
